# Bioassay records (PubChem BioAssay)
# This is a sample that favours compounds with a hit; in the whole collection about 2.3% have one here.
# TRPC4 agonist: activators of mouse TRPC4 channel, primary screen, Fluo4 calcium, HEK293 TRPC4beta/mu-opioid cells. Short transient receptor potential channel 4 (Mus musculus), Q9QUQ5. Fluo4 calcium fluorescence; stronger effect = higher value. B-score at 10 µM. actives 0.49% (n = 310,000);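 active means B-score above 5 SD of library B-scores, and initial fluorescence ratio not above library mean plus 5 SD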;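 further: positive B-score marks a calcium rise read as TRPC4 activation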
#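 Incubation: 45 min room-temperature Fluo4 loading, 110 s read / System: HEK293 cells stably co-expressing mouse TRPC4beta and mu-opioid receptor / Signal: Fluo4 fluorescence, kinetic / Control set: buffer (low) and maximal DAMGO (high) / Measure: integrated baseline-normalised fluorescence ratio, converted to per-well B score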
# TRPC4 potent: positive allosteric modulators of TRPC4, primary screen, cell-based, mouse TRPC4beta, HEK293 mu-opioid, Fluo-4 calcium; Short transient receptor potential channel 4 (Mus musculus), Q9QUQ5; DAMGO EC20, Fluo-4 Ca2+ flux; stronger effect = higher value; B-score at 10 µM; actives 0.42% (n = 310,000); AID 2227, 2009;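 active means B-score of calcium response area above 5 SD of library B-scores, with initial fluorescence ratio within 5 SD of library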;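 further: B-score of integrated fluorescence ratio over time as area under calcium response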
# TRPC4 inh: inhibitors of mouse TRPC4 channel, primary screen, Fluo4 calcium, HEK293 TRPC4beta/mu-opioid cells; B-score at 10 µM; actives 0.39% (n = 300,000); DAMGO-evoked Fluo4 calcium flux; stronger effect = lower value; AID 2247, 2010;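 active means B-score over 3 SD under the library average, no early fluorescence shift, positive overall ratio signal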
#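 Signal: kinetic Fluo4 fluorescence imaging of calcium influx. Material: stable TRPC4beta/mu-opioid receptor HEK293 cells. Probe or stimulus: DAMGO in two steps, submaximal then maximal.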
# TRPC6 activator: mouse TRPC6 channel activators, primary screen, cell-based, HEK293, membrane potential dye | Short transient receptor potential channel 6 (Mus musculus), Q61143 | B-score at 10 µM | actives 0.13% (n = 310,000) | HEK293-TRPC6 membrane potential dye fluorescence; stronger effect = higher value;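 active means B-score of the integrated fluorescence ratio above library mean plus 3 SD, and starting fluorescence ratio within library mean plus 5 SD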;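 further: higher score means more depolarization so channel activation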
# Target sequence (Q61143 whole entry, looked up): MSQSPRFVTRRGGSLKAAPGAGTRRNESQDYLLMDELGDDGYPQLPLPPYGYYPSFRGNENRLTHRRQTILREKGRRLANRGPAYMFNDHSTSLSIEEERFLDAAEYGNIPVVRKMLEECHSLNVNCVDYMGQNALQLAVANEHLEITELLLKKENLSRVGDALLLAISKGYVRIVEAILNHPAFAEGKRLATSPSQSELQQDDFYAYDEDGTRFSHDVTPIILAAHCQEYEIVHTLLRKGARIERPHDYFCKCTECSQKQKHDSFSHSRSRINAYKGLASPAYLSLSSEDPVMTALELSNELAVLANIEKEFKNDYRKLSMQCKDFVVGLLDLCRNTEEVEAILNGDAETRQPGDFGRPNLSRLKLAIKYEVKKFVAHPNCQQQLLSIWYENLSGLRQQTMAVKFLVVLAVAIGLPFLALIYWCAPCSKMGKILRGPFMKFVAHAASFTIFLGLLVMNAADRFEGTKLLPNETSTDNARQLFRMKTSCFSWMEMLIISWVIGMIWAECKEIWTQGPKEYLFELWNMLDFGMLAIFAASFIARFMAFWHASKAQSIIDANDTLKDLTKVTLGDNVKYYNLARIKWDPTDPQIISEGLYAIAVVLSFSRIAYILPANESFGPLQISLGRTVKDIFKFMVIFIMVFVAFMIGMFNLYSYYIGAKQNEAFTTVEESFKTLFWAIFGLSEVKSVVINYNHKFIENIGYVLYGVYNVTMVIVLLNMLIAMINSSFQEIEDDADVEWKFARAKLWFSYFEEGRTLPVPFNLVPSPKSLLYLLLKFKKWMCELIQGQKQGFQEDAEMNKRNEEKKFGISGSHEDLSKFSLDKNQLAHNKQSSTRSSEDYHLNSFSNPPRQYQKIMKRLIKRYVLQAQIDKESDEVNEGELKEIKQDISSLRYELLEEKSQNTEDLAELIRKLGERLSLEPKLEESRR
# TRPC6 inhibitor: mouse TRPC6 channel inhibitors, primary screen, cell-based, HEK293, membrane potential dye | actives 1.1% (n = 310,000) | B-score at 10 µM | Short transient receptor potential channel 6 (Mus musculus), Q61143 | ACh-evoked depolarization; stronger effect = lower value;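 active means B-score under library mean minus 3 SD, initial fluorescence not abnormally high, positive integrated signal ratio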;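 further: B-score derived from integrated fluorescence ratio over the kinetic read; more negative B-score means stronger inhibition of depolarization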
# Numbers without * were called inactive; i = inactive.
SMILES,TRPC4 agonist,TRPC4 potent,TRPC4 inh,TRPC6 activator,TRPC6 inhibitor
COc1cccc(/C=C2\SC(=S)N(NS(=O)(=O)c3ccc(C)cc3)C2=O)c1OC,i,i,-6*,i,i
CC(C)(C)c1ccc(OCCNCc2ccccc2)cc1,i,i,i,i,i
CCOCCCNS(=O)(=O)c1ccc(NC(=O)C2CC(=O)N(c3ccc(C)cc3)C2)cc1 (stereo unspecified),i,i,i,i,i
Cc1ccc(S(=O)(=O)N2CCOCC2)cc1C(=O)NC1CCSc2ccccc21 (stereo unspecified),i,i,i,i,i
CCN(CCCNC(=O)CCNC(=O)Cn1cnc2ccccc2c1=O)c1ccccc1,i,i,i,i,i
Cc1cccc(C(=O)NNC(=S)NC(=O)c2ccccc2)c1,173*,i,i,i,i
CCOC(=O)c1c(NC(=O)C2CCCCC2C(=O)O)sc2c1CCCCC2 (stereo unspecified),i,i,-7*,i,i
COc1c2c(cc3c1C(CC(O)Cc1ccccc1)N(C)CC3)OCO2 (stereo unspecified),96*,i,i,i,i
Cc1cc(Br)c(NC(=O)CN(C)CCOc2ccccc2)c(Br)c1,i,i,-6*,i,i
CC(=O)c1ccc(NC(=O)CNCC(c2ccccc2)N(C)C)cc1 (stereo unspecified),i,i,i,i,i
COc1cc(NC(N)=S)c(OC)cc1Cl,i,i,i,i,i
Cc1ccc(-c2nc3c(Cl)cc(Cl)cc3c(=O)n2O)cc1,112*,i,i,i,i
CN1CCN(c2ccc(Cl)cc2NC(=O)CC2OC(=O)c3ccccc32)CC1 (stereo unspecified),i,23*,i,i,i
CC(C)CN(C(=O)C1CC1)c1c(N)n(Cc2ccccc2)c(=O)[nH]c1=O,i,31*,i,i,i
COc1ccc(C(CNC(=O)c2oc3ccc(OC)cc3c2C)N2CCCC2)cc1 (stereo unspecified),72*,i,i,i,i
Cc1ccc(C(C(=O)NC(C)(C)C)N(C(=O)CCC(=O)Nc2ccccn2)c2ccccc2F)cc1 (stereo unspecified),i,i,-8*,i,i
COc1ccc(CNC(=O)c2cccc(-c3ccc(C)c4ccccc34)n2)cc1,i,i,i,i,i
O=[N+]([O-])c1ccc(N2CCN(CCOc3nonc3-c3ccccc3)CC2)c(Cl)c1,i,17*,i,i,i
COc1ccc(CNC(=O)COC(=O)C2CCN(S(=O)(=O)c3ccccc3C(F)(F)F)CC2)cc1,i,i,i,i,i
CS(=O)c1ccccc1-c1nc(-c2ccc(Cl)cc2)no1 (stereo unspecified),i,i,i,i,i
Nc1ccc(Sc2ccc([N+](=O)[O-])cc2)cc1,i,i,-6*,i,i
O=C(CN1CCN(c2ccccn2)CC1)N1c2ccccc2Sc2ccc(C(F)(F)F)cc21,i,i,i,i,i
COc1ccccc1C(C)NC(=O)CCOc1cccc(C)c1 (stereo unspecified),i,i,i,i,i
CCOC(=O)c1cnc(-n2nc(C)cc2C)nc1NC1CCCCC1,i,18*,i,i,i
CCOc1ccc(N=Cc2ccc3ccccc3c2)cc1,i,i,i,i,i
CNc1nc(N2CCc3ccccc32)ncc1F,i,47*,i,i,i
Clc1cccc(Cl)c1C1Nc2cccc3cccc(c23)N1,i,i,i,i,-5.5*
